Experimental data: ChEMBL document CHEMBL1764963, “In vitro and QSAR studies of cucurbitacins on HepG2 and HSC-T6 liver cell lines” (Bioorg Med Chem, 2011)
Activity calls are given as the source filed them. The rule behind the calls is not given here.

Tests used:
[1] = Inhibition of hyaluronidase activity at 71.68 mM
HepG2 [2] = assay: Hepatoprotective activity in human HepG2 cells assessed as inhibition of CCl4-induced toxicity at 6.25% IC50 after 24 hrs by MTT assay; assay type: functional, cell-based
Summary of the method: (§1)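 HepG2 cells grown 10 days in EMEM with 10% FBS, then seeded 24 h at 30,000 cells/ml in 2% FBS. Test agent added together with CCl4 (4.5 x 10^-3 M) for 24 h. Silybin was tested at 1–200 uM. Cucurbitacins were tested at 0.5 and […] their IC50, then at 0.13 and 0.06. MTT read at 570 nm. % protection calculated against CCl4-only and media-only controls. Three experiments, ≥3 replicates each.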

HepG2 [3] = assay: Hepatoprotective activity in human HepG2 cells assessed as protection against cell damage after 24 hrs by MTT assay; assay type: functional
[4] = Cytotoxicity against rat HSC-T6 cell after 24 hrs by MTT assay; assay type: cell-based; details: for IC50: Rattus norvegicus, HSC-T6, 24 h
HeLa = assay: Cytotoxicity against human HeLa cells after 24 hrs by MTT assay; assay type: functional, cell-based
HepG2 [5] = assay: Hepatoprotective activity in human HepG2 cells assessed as inhibition of CCl4-induced toxicity at 12.5% IC50 after 24 hrs by MTT assay; assay type: functional, cell-based; summary of the method: as §1
[6] = Antiproliferative activity against serum-stimulated rat HSC-T6 cells after 24 hrs by MTT assay; assay type: functional, cell-based; details: HSC-T6, 24 h
[7] = Antioxidant activity assessed as inhibition of free radical production at 0.58 mM within 6 mins by ABTS+ decolorization assay; assay type: functional
HepG2 [8] = assay: (§2) Cytotoxicity against human HepG2 cells after 24 hrs assessed as inhibition of cell viability by MTT assay; assay type: cell-based; details: for IC50: Homo sapiens, HepG2, 24 h
HepG2 [9] = assay: Ratio of IC50 for human HepG2 cells to IC50 for human HeLa cells
Summary of the method: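 Both lines (HepG2 grown 10 days, HeLa 7 days, in EMEM/10% FBS) seeded 24 h in 2% FBS at 30,000 and 15,000 cells/ml. Five-fold serial dilutions over 5 wells for 24 h. Viability by MTT at 570 nm versus cell-free and untreated controls. IC50 derived from log IC50. Ratio taken of the two IC50 values.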

HepG2 [10] = assay: Hepatoprotective activity in human HepG2 cells assessed as inhibition of CCl4-induced toxicity after 24 hrs by MTT assay; assay type: functional, cell-based; design: Activity: scale not given: the % may be the effect or the level left; details: for EC50: Homo sapiens, HepG2, 24 h
[11] = Ratio of IC50 to EC50 for antiproliferative activity in rat HSC-T6 cells; assay type: functional
HepG2 [12] = assay: Ratio of IC50 to EC50 for hepatoprotective activity in human HepG2 cells; assay type: functional
[13] = system: Radical scavenging activity; assay: Antioxidant activity assessed as DPPH radical scavenging activity at 64 uM after 10 mins; assay type: functional
[14] = as §2; assay type: cell-based; details: human, HepG2 cells; read-out: INH
HepG2 [15] = assay: Hepatoprotective activity in human HepG2 cells assessed as inhibition of CCl4-induced toxicity at 100 uM after 24 hrs by MTT assay; assay type: functional, cell-based; summary of the method: as §1
HSC-T6 = assay: Cytotoxicity against rat HSC-T6 cell up to 300 uM after 24 hrs by MTT assay; assay type: functional, cell-based
Summary of the method: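 HSC-T6 rat stellate cells grown 4-5 days in EMEM/10% FBS, then seeded 24 h at 100,000 cells/ml in 2% FBS. Medium replaced with compound in fresh 10% FBS medium, two-fold dilutions across seven wells, for 24 h. Viability by MTT (570 nm) relative to cell-free and untreated controls. Three experiments, ≥3 replicates each.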

| Structure (SMILES) | Activity (HepG2 [3]) | IC50 [4] | IC50 (HeLa) | EC50 [6] | IC50 (HepG2 [8]) | EC50 (HepG2 [10]) | Ratio IC50/EC50 [11] | Ratio IC50/EC50 (HepG2 [12]) | also measured |
| --- | --- | --- | --- | --- | --- | --- | --- | --- | --- |
| CCCCC1C(=O)N(c2ccccc2)N(c2ccccc2)C1=O | – | – | – | – | – | – | – | – | inhibition [1]: 50% |
| CCCOC1=C[C@@H]2C(=CC[C@@H]3[C@@]2(C)C(=O)C[C@]2(C)[C@@H]([C@@](C)(O)C(=O)/C=C/C(C)(C)OC(C)=O)[C@H](O)C[C@@]32C)C(C)(C)C1=O | 40% | 2.75 µM | 1.4 µM | 0.34 µM | – | – | – | – | inhibition (HepG2 [2]): inactive; inhibition (HepG2 [5]): inactive |
| Cc1c(C)c2c(c(C)c1O)CCC(C)(C(=O)O)O2 (configuration not stated) | – | – | – | – | – | – | – | – | inhibition [7]: 50% |
| CC(C)(O)/C=C/C(=O)[C@](C)(O)[C@H]1[C@H](O)C[C@@]2(C)[C@@H]3CC=C4[C@@H](C[C@H](O)C(=O)C4(C)C)[C@]3(C)C(=O)C[C@]12C [CUCURBITACIN D] | 40% | 26 µM | 0.7 µM | 0.07 µM | 77.3 µM | 9 µM | 379 | 9 | Ratio IC50 (HepG2 [9]): 107; inhibition (INH) (HepG2 [10]): 74% |
| COC1=C[C@@H]2C(=CC[C@@H]3[C@@]2(C)C(=O)C[C@]2(C)[C@@H]([C@@](C)(O)C(=O)/C=C/C(C)(C)OC(C)=O)[C@H](OC(C)=O)C[C@@]32C)C(C)(C)C1=O | 40% | 11.5 µM | 3.2 µM | 0.91 µM | 26 µM | 5.2 µM | 13 | 5 | Ratio IC50 (HepG2 [9]): 8 |
| CC(=O)OC(C)(C)/C=C/C(=O)[C@](C)(O)[C@H]1[C@H](O)C[C@@]2(C)[C@@H]3CC=C4[C@H](C[C@H](O)C(=O)C4(C)C)[C@]3(C)C(=O)C[C@]12C [CUCURBITACIN B] | 40% | 4.42 µM | 0.8 µM | 0.02 µM | 27.7 µM | 10.5 µM | 205 | 3 | Ratio IC50 (HepG2 [9]): 37 |
| CC(=O)OC(C)(C)/C=C/C(=O)[C@](C)(O)[C@H]1[C@H](O)C[C@@]2(C)[C@@H]3CC=C4[C@@H](C=C(OC(C)C)C(=O)C4(C)C)[C@]3(C)C(=O)C[C@]12C | 40% | 2.5 µM | – | 0.32 µM | 4.27 µM | – | 8 | – | – |
| COC1=C[C@@H]2C(=CC[C@@H]3[C@@]2(C)C(=O)C[C@]2(C)[C@@H]([C@@](C)(O)C(=O)/C=C/C(C)(C)O)[C@H](O)C[C@@]32C)C(C)(C)C1=O | 40% | 6.37 µM | – | 0.11 µM | 15 µM | 5.25 µM | 60 | 3 | inhibition (INH) (HepG2 [10]): 74% |
| O=C1O[C@H]([C@@H](O)CO)C(O)=C1O | – | – | – | – | – | – | – | – | inhibition [13]: 50% |
| CC(C)(O)/C=C/C(=O)[C@](C)(O)[C@H]1[C@H](O)C[C@@]2(C)[C@@H]3CC=C4[C@@H](CC(=O)[C@@H](O)C4(C)C)[C@]3(C)C(=O)C[C@]12C | 40% | 8.7 µM | – | 0.06 µM | 80.3 µM | 13.8 µM | 137 | 6 | inhibition (INH) (HepG2 [10]): 74% |
| CCOC1=C[C@@H]2C(=CC[C@@H]3[C@@]2(C)C(=O)C[C@]2(C)[C@@H]([C@@](C)(O)C(=O)/C=C/C(C)(C)OC(C)=O)[C@H](O)C[C@@]32C)C(C)(C)C1=O | 40% | 3.5 µM | 1.1 µM | 0.27 µM | 5.1 µM | – | 13 | – | Ratio IC50 (HepG2 [9]): 5; Activity (HepG2 [10]): <50% |
| COC1=C[C@@H]2C(=CC[C@@H]3[C@@]2(C)C(=O)C[C@]2(C)[C@@H]([C@@](C)(O)C(=O)/C=C/C(C)(C)OC(C)=O)[C@H](O)C[C@@]32C)C(C)(C)C1=O | 40% | 2.83 µM | – | 0.08 µM | 12 µM | 2.4 µM | 35 | 5 | – |
| CC(C)(O)/C=C/C(=O)[C@](C)(O)[C@H]1[C@H](O)C[C@@]2(C)[C@@H]3CC=C4[C@@H](C=C(O)C(=O)C4(C)C)[C@]3(C)C(=O)C[C@]12C [CUCURBITACIN I] | 40% | 3.6 µM | – | 0.02 µM | 15.8 µM | 3.16 µM | 150 | 5 | inhibition (INH) (HepG2 [10]): 74% |
| CC(=O)OC(C)(C)/C=C/C(=O)[C@](C)(O)[C@H]1[C@H](O)C[C@@]2(C)[C@@H]3CC=C4[C@@H](C=C(O[C@@H]5O[C@H](CO)[C@@H](O)[C@H](O)[C@H]5O)C(=O)C4(C)C)[C@]3(C)C(=O)C[C@]12C | 40% | 102 µM | 37 µM | 3.28 µM | 227 µM | 45.3 µM | 31 | 5 | Ratio IC50 (HepG2 [9]): 6 |
| ClC(Cl)(Cl)Cl [CARBON TETRACHLORIDE] | – | – | – | – | – | – | – | – | cytotoxicity at 24 h [14]: 50% |
| COc1cc(C2Oc3cc([C@H]4Oc5cc(O)cc(O)c5C(=O)[C@@H]4O)ccc3OC2CO)ccc1O (some centres not stated) [SILIBININ] | 40% | – | – | 18.8 µM | – | 45 µM | – | – | Activity (HepG2 [8]; human, hepg2, 24 h): Non-toxic; Activity ([4]; rat, hsc-t6, 24 h): Non-toxic; inhibition (HepG2 [15]): Active; Activity (HSC-T6): Not toxic |
| CCOC1=C[C@@H]2C(=CC[C@@H]3[C@@]2(C)C(=O)C[C@]2(C)[C@@H]([C@@](C)(O)C(=O)/C=C/C(C)(C)O)[C@H](O)C[C@@]32C)C(C)(C)C1=O | 40% | 3.53 µM | – | 0.34 µM | – | – | – | – | Activity (HepG2 [10]): <50% |
| CC(C)(O)/C=C/C(=O)[C@](C)(O)[C@H]1[C@H](O)C[C@@]2(C)[C@@H]3CC=C4[C@@H](C=C(O[C@@H]5O[C@H](CO)[C@@H](O)[C@H](O)[C@H]5O)C(=O)C4(C)C)[C@]3(C)C(=O)C[C@]12C | 40% | 256 µM | – | 4.15 µM | 390 µM | 195 µM | 62 | 2 | – |
| CCCOC1=C[C@@H]2C(=CC[C@@H]3[C@@]2(C)C(=O)C[C@]2(C)[C@@H]([C@@](C)(O)C(=O)/C=C/C(C)(C)O)[C@H](O)C[C@@]32C)C(C)(C)C1=O | 40% | 2.47 µM | – | 0.33 µM | 5 µM | – | 8 | – | Activity (HepG2 [10]): <50% |
| CC(=O)OC(C)(C)/C=C/C(=O)[C@](C)(O)[C@H]1[C@H](O)C[C@@]2(C)[C@@H]3CC=C4[C@@H](C=C(O)C(=O)C4(C)C)[C@]3(C)C(=O)C[C@]12C [CUCURBITACIN E] | 40% | – | 0.1 µM | 0.04 µM | 15.2 µM | 3.2 µM | – | – | inhibition (INH) (HepG2 [10]): 74% |
| CC(C)OC1=C[C@@H]2C(=CC[C@@H]3[C@@]2(C)C(=O)C[C@]2(C)[C@@H]([C@@](C)(O)C(=O)/C=C/C(C)(C)O)[C@H](O)C[C@@]32C)C(C)(C)C1=O | 40% | 2.53 µM | – | 0.25 µM | 7.33 µM | – | 10 | – | Activity (HepG2 [10]): <50% |
| COC1=C[C@@H]2C(=CC[C@@H]3[C@@]2(C)C(=O)C[C@]2(C)[C@@H]([C@@](C)(O)C(=O)CCC(C)(C)O)[C@H](O)C[C@@]32C)C(C)(C)C1=O | 40% | 6.7 µM | – | 0.18 µM | – | 5 µM | – | – | inhibition (INH) (HepG2 [10]): 74% |
